The structures appear in SMILES notation. Values after ≈ are worked out from the molar mass of the structure shown. Active and inactive are the calls of the source. The calls are words filed in the database; no cut-off is given here.

Data set [1] concerns Staphylococcus aureus. Description: Antibacterial activity against methicillin-resistant Staphylococcus aureus clinical isolate 2 assessed as bacterial growth inhibition incubated for 16 hrs by CLSI based broth microdilution method. Format: functional.
For data set [2], the system named is Staphylococcus aureus. Description: Antibacterial activity against methicillin-resistant Staphylococcus aureus 1707 assessed as zone of inhibition at 10 mM incubated for 16 hrs by agar diffusion assay. Format: functional. In outline:
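Modified Kirby-Bauer disk diffusion. 100 µL MRSA 1707 inoculum (OD₆₀₀ 0.7, ~10⁸ CFU) spread on LB agar and left 30 min. 10 µL of 10 mM DMSO compound solution then pipetted onto the plate. Incubation 16 h at 37 °C; zone of inhibition area (cm²) measured. Three independent experiments.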
(In general: Agar diffusion results depend on both activity and mobility in agar.)

Data set [3] deals with Staphylococcus aureus. Description: Antibacterial activity against Staphylococcus aureus clinical isolate 138 assessed as bacterial growth inhibition incubated for 16 hrs by CLSI based broth microdilution method. Format: functional.
The nature of data set [4]: Cytotoxicity against HEK293 cells incubated for 48 hrs by MTT assay. Format: toxicity, cell-based. The following applies: human. The method, boiled down:
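HEK-293 cells (10⁴/well) in DMEM with 10% FBS, penicillin/streptomycin, settled overnight at 37 °C, 5% CO₂. Medium replaced with compound at 0.10–100 µM (2-fold steps); DMSO as negative control. After 48 h at 37 °C, MTT (5 mg/mL stock) added for 3 h. Formazan dissolved in DMSO, OD read at 570 nm. Eight replicates per treatment.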

Data set [5] has as its system Staphylococcus aureus. Description: Antibacterial activity against methicillin-resistant Staphylococcus aureus BAA-1707 assessed as bacterial growth inhibition incubated for 16 hrs by CLSI based broth microdilution method. Format: functional. In outline: (§1)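 Broth microdilution per CLSI in LB, eleven two-fold serial dilutions spanning 0.10 to 100 µM. Inoculum ~10⁵ cells/well from fresh log-phase culture (OD₆₀₀ 0.6–0.8). MIC taken as lowest concentration preventing growth after 16 h at 37 °C, read by OD₆₀₀ turbidity. DMSO vehicle control, top 0.5% v/v. At least three independent experiments.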

Data set [6] can be described thus: Lipophilicity, LogP of compound in octanol-water mixture incubated for 1 hr by UV-vis spectroscopy. Format: physicochemical. In outline: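 Shake-flask partition: compound in octanol (1% v/v DMSO) mixed with equal volume water, stirred vigorously, left 1 h at room temperature to separate. Octanol-phase concentration measured by UV-Vis at 370 or 380 nm against a serial-dilution standard curve. Water concentration obtained by mass balance; LogP = log10(Coct/Cw). Acetophenone as positive control. Three independent experiments.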

In data set [7] the test system is Staphylococcus aureus. As to the kind of experiment: Antibacterial activity against Staphylococcus aureus clinical isolate 129 assessed as bacterial growth inhibition incubated for 16 hrs by CLSI based broth microdilution method. Format: functional. (Broth dilution looks for growth in wells or tubes with falling amounts of substance.)
Data set [8] concerns Staphylococcus aureus. Description: Antibacterial activity against Staphylococcus aureus clinical isolate 156 assessed as bacterial growth inhibition incubated for 16 hrs by CLSI based broth microdilution method. Format: functional.
The subject of data set [9] is Staphylococcus epidermidis. Description: Antibacterial activity against methicillin-resistant Staphylococcus epidermidis 35984 assessed as bacterial growth inhibition incubated for 16 hrs by CLSI based broth microdilution method. Format: functional. In outline: as §1
Data set [10] deals with Staphylococcus aureus. As to the kind of experiment: Antibacterial activity against Staphylococcus aureus clinical isolate 147 assessed as bacterial growth inhibition incubated for 16 hrs by CLSI based broth microdilution method. Format: functional.
Data set [11] relates to Staphylococcus aureus. Description: Antibacterial activity against methicillin-resistant Staphylococcus aureus clinical isolate 1 assessed as bacterial growth inhibition incubated for 16 hrs by CLSI based broth microdilution method. Format: functional.
Data set [12] relates to Staphylococcus epidermidis. Description: Antibacterial activity against Staphylococcus epidermidis clinical isolate CL-1 assessed as bacterial growth inhibition incubated for 16 hrs by CLSI based broth microdilution method. Format: functional.
For data set [13], the system named is Streptococcus pneumoniae. As to the kind of experiment: Antibacterial activity against Streptococcus pneumoniae 6303 assessed as bacterial growth inhibition incubated for 16 hrs by CLSI based broth microdilution method. Format: functional. The method, boiled down:
(§2)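 CLSI broth microdilution in LB: eleven 2-fold serial dilutions, 0.10–100 µM. DMSO vehicle/negative control diluted from 0.5% v/v. Wells seeded with ~10⁵ cells from log-phase culture (OD₆₀₀ 0.6–0.8), held 16 h at 37 °C. MIC taken as the lowest concentration preventing growth by OD₆₀₀ turbidity. Minimum three independent experiments.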

A short description of data set [14]: Hemolytic activity against red blood cells (unknown origin) at 200 uM. Format: toxicity, cell-based, Erythrocyte. The following applies: read-out: Activity.
The test system of data set [15] is Staphylococcus aureus. Description: Antibacterial activity against methicillin-resistant Staphylococcus aureus BAA-44 assessed as bacterial growth inhibition incubated for 16 hrs by CLSI based broth microdilution method. Format: functional. In outline:
as §1

Data set [16] relates to Enterococcus. Description: Antibacterial activity against vancomycin-resistant Enterococcus 700221 assessed as bacterial growth inhibition incubated for 16 hrs by CLSI based broth microdilution method. Format: functional. The method, boiled down:
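Growth scored by OD₆₀₀ turbidity after 16 h at 37 °C; MIC is the lowest concentration preventing growth. DMSO vehicle control up to 0.5% v/v. Three or more independent experiments.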

The test system of data set [17] is Enterococcus faecalis. As to the kind of experiment: Antibacterial activity against Enterococcus faecalis OG1RF assessed as bacterial growth inhibition incubated for 16 hrs by CLSI based broth microdilution method. Format: functional. In outline: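 Broth microdilution per CLSI in brain-heart infusion: eleven 2-fold dilutions spanning 0.10–100 µM, with DMSO vehicle/negative control topping at 0.5% v/v. Inoculum ~10⁵ cells/well from log-phase culture (OD₆₀₀ 0.6–0.8). 37 °C, 16 h. MIC is the lowest concentration preventing growth, read as OD₆₀₀ turbidity. At least three independent experiments.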

For data set [18], the system named is Staphylococcus aureus. As to the kind of experiment: Antibacterial activity against methicillin-resistant Staphylococcus aureus 1707 assessed as bacterial growth inhibition incubated for 16 hrs by CLSI based broth microdilution method. Format: functional. In outline: as §1
Data set [19] is described as follows: Metal chelating activity assessed as formation of phenazine-iron complex measured for 1 to 60 mins by UV-vis spectroscopy. The following applies: time 1-60 min. In outline: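 Compound from a 10 mM DMSO stock diluted in DMSO in a cuvette, alone or with ammonium iron(II) sulfate hexahydrate (10 mM aqueous stock). Spectra of the compound-only cuvette and the iron-containing cuvette are compared by UV-vis spectrometry to judge phenazine–iron(II) complex formation.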

Data set [20] concerns Staphylococcus epidermidis. As to the kind of experiment: Antibacterial activity against Staphylococcus epidermidis 12228 assessed as bacterial growth inhibition incubated for 16 hrs by CLSI based broth microdilution method. Format: functional. In outline:
as §2

For `O=[N+]([O-])c1ccc(CS(=O)(=O)Oc2c(Br)cc(Br)c3nc4ccccc4nc23)cc1`, the minimum inhibitory concentration (MIC) is 2.35 µM (≈ 1.3 µg/mL) in data set [1]; 4.69 µM (≈ 2.59 µg/mL) in data set [3]; 0.78 µM (≈ 0.431 µg/mL) in data set [5]; 6.25 µM (≈ 3.46 µg/mL) in [7]; 6.25 µM (≈ 3.46 µg/mL) in [8]; 4.69 µM (≈ 2.59 µg/mL) in data set [9]. In addition, the MIC in [10] is 6.25 µM (≈ 3.46 µg/mL); in data set [11] it was 3.13 µM (≈ 1.73 µg/mL); in data set [12] it was 6.25 µM (≈ 3.46 µg/mL); in data set [13], 4.69 µM (≈ 2.59 µg/mL); in [15] it was 1.56 µM (≈ 0.863 µg/mL); in data set [16], 9.38 µM (≈ 5.19 µg/mL). Further, the MIC in [17] is 37.5 µM (≈ 20.7 µg/mL); in [18] it was 0.78 µM (≈ 0.431 µg/mL); in [20], 4.69 µM (≈ 2.59 µg/mL). In data set [2], the “diameter of the inhibition zone (DIZ)” value was 1.13 cm2. The same molecule showed a 50% cytotoxic concentration (CC50) at 48 h in [4] of 51.7 µM. Further, in data set [6], the logP at 1 h is 0.42. For the same molecule, the hemolysis at 200 µM in data set [14] is below 1%. The outcome in data set [19] was inactive.
Turning to `Oc1c(Br)cc(Br)c2nc3ccccc3nc12`, the MIC in [1] was 1.56 µM (≈ 0.552 µg/mL); in [11], 0.78 µM (≈ 0.276 µg/mL); in [13], 1.17 µM (≈ 0.414 µg/mL); in [17], 18.8 µM (≈ 6.66 µg/mL); in [20], 2.35 µM (≈ 0.832 µg/mL). For the same molecule, the “diameter of the inhibition zone (DIZ)” value in [2] is 5.08 cm2. Also, the logP at 1 h in data set [6] came out at 0.25. In addition, in data set [14], the hemolysis at 200 µM was below 1%. Also, in data set [19], the result was Active.
For `Cc1cccc2nc3c(O)c(Br)c(Cl)c(Br)c3nc12`, the MIC came out at 0.15 µM (≈ 0.0604 µg/mL) in data set [1]; 0.1 µM (≈ 0.0402 µg/mL) in data set [3]; 0.1 µM (≈ 0.0402 µg/mL) in data set [5]; 0.1 µM (≈ 0.0402 µg/mL) in data set [7]; 0.1 µM (≈ 0.0402 µg/mL) in data set [8]; 0.1 µM (≈ 0.0402 µg/mL) in data set [9]. The MIC in data set [10] was found to be 0.1 µM (≈ 0.0402 µg/mL); in data set [11], 0.1 µM (≈ 0.0402 µg/mL); in data set [12] it was 0.39 µM (≈ 0.157 µg/mL); in [13] it was 0.1 µM (≈ 0.0402 µg/mL); in data set [15], 0.15 µM (≈ 0.0604 µg/mL); in data set [16] it was 0.1 µM (≈ 0.0402 µg/mL). Further, the MIC in [17] was found to be 0.39 µM (≈ 0.157 µg/mL); in data set [18] it was 0.1 µM (≈ 0.0402 µg/mL); in data set [20], 0.1 µM (≈ 0.0402 µg/mL). Further, in data set [2], the “diameter of the inhibition zone (DIZ)” value was determined as 3.85 cm2. The same molecule showed a CC50 at 48 h in [4] of 18.3 µM. Besides, the logP at 1 h in data set [6] came to 0.81. In addition, the hemolysis at 200 µM in data set [14] is below 1%. Further, the result in data set [19] was inactive.
As for `Cc1cccc2nc3c(OS(=O)(=O)Cc4ccc([N+](=O)[O-])cc4)c(Br)c(Cl)c(Br)c3nc12`, the MIC came to 0.3 µM (≈ 0.18 µg/mL) in [1]; 0.39 µM (≈ 0.235 µg/mL) in data set [3]; 0.1 µM (≈ 0.0602 µg/mL) in [5]; 0.59 µM (≈ 0.355 µg/mL) in data set [8]; 0.15 µM (≈ 0.0902 µg/mL) in data set [9]; 0.59 µM (≈ 0.355 µg/mL) in data set [10]. Moreover, the MIC in data set [11] was found to be 0.3 µM (≈ 0.18 µg/mL); in data set [12], 2.35 µM (≈ 1.41 µg/mL); in [13], 0.15 µM (≈ 0.0902 µg/mL); in [15], 0.3 µM (≈ 0.18 µg/mL); in data set [16] it was 0.15 µM (≈ 0.0902 µg/mL); in data set [17], 4.69 µM (≈ 2.82 µg/mL). Further, the MIC in data set [18] came to 0.1 µM (≈ 0.0602 µg/mL); in data set [20], 0.59 µM (≈ 0.355 µg/mL). The “diameter of the inhibition zone (DIZ)” value in [2] turned out to be 0.87 cm2. For the same molecule, in data set [4], it took 34.1 µM to reach half-maximal cytotoxicity (CC50 at 48 h). In addition, the logP at 1 h in data set [6] turned out to be 3.11. In data set [14], the hemolysis at 200 µM was below 1%. In [19], the result was Active.

What is called MIC is the lowest concentration found to suppress growth. For orientation: CC50 means the concentration at which the toxic effect on the cells reaches its halfway point. A lower CC50 goes with greater toxicity to the cells. One may read the logP as a log measure of how a compound divides between an organic and an aqueous phase.

The values are drawn from ChEMBL document CHEMBL5329167, “Design, synthesis and evaluation of halogenated phenazine antibacterial prodrugs targeting nitroreductase enzymes for activation” (RSC Med Chem, 2023).
